Results gathered from unrelated publications.
Lines come from different studies, so protocols differ.
Target: Leukocyte tyrosine kinase receptor (LTK, Homo sapiens, UniProt P29376)

| Structure (SMILES) | assay | setting | quantity | result |
| --- | --- | --- | --- | --- |
| COc1cc2nccc(Oc3ccc(NC(=O)c4c5n(n(-c6ccc(F)cc6)c4=O)CCCC5)cc3)c2cc1OC | enzyme activity, inhibitor | 0.1 µM | inhibition | -10% |
| Cc1cc(NC(=O)c2cccc3cc(-c4cccc5[nH]nc(N)c45)ccc23)ccc1F | enzyme activity, inhibitor | 0.1 µM | activity vs control | 96% |
| Cc1ccc(NC(=O)c2ccc(C)c(C(F)(F)F)c2)cc1C#Cc1nn(C2CCC(O)CC2)c2ncnc(N)c12 (stereo not shown) | cell-free assay | 10 µM | remaining signal | 73% |
| Cc1sc(C(=O)NC2COC2)cc1-n1cc(NC(=O)Nc2c(F)cccc2Cl)cn1 | enzyme activity, inhibitor | 10 µM | remaining activity | 114% |
| CCCS(=O)(=O)Nc1ccc(F)c(C(=O)c2c[nH]c3ncc(-c4ccc(Cl)cc4)cc23)c1F | enzyme activity, inhibitor | 1 µM | inhibition | < 10% |
| COc1cc2ncnc(Nc3ccc(Oc4ccccc4)c(C)c3C)c2cc1OC | enzyme activity, inhibitor | 1 µM | inhibition | -2% |
| O=C(O)[C@H]1[C@H](Cn2nnc3ccccc3c2=O)CC[C@@H]1C(=O)c1ccc(OCCC2CCOCC2)cc1 | cell-free assay, competition with immobilised ligand | 1 µM | remaining binding | 100% |
| Cc1cnc(NC2CCOCC2)nc1-n1cnc(C(=O)NC(CN)c2cc(F)cc(Cl)c2)c1 (stereo not shown) | enzyme activity, inhibitor, radiometric | 1 µM | remaining activity | 103% |
| Cc1ccc(C(=O)Nc2ccc(CN3CCN(C)CC3)c(C(F)(F)F)c2)cc1C#Cc1cnc2cccnn12 | cell-free assay | 23.5 nM | remaining signal | 82% |
| CC(C)(O)[C@H]1CC[C@H](Nc2ccc3ncc(-c4cccc(C(F)(F)F)c4)n3n2)CC1 | enzyme activity, inhibitor | 1 µM | remaining activity | 70.5% |
| CC/C(=N\NC(=O)NCc1cccc(O)c1)c1ccc(O)c(C)c1O | enzyme activity, inhibitor | 0.1 µM | inhibition | -1.4% |
| COc1cc2ncnc(Nc3ccc(Oc4ccccc4)cc3C)c2cc1OC | enzyme activity, inhibitor | 1 µM | inhibition | -5% |
| Cc1ccc(C(=O)NCc2ccsc2)cc1C#Cc1cn(C(C)C)c2ncnc(N)c12 | enzyme activity, inhibitor | 1 µM | activity vs control | 95% |
| O=C(Nc1cnc(Oc2ccc(F)cc2)nc1)N1CCc2ncccc2[C@@H]1c1ccc(F)cc1 | cell-free assay, competition with immobilised ligand | 1 µM | remaining binding | 93% |
| COc1cc(Cl)c(C(=O)N[C@@H](CN[C@H]2CC[C@@H](N)CC2)Cc2ccc(C#N)cc2)cc1-c1ccc(CN[C@H](C)c2ccc(C)cc2)o1 | enzyme activity, inhibitor | 1 µM | remaining activity | 94% |
| Cc1noc([C@H]2C[C@@H](c3ccc(C(F)(F)F)cc3)CN(C(=O)N3CCS(=O)(=O)C3)C2)n1 | cell-free assay, competition with immobilised ligand | 1 µM | remaining binding | 100% |
| O=C(Nc1cnn(-c2csc(C(=O)NC3COC3)c2)c1)Nc1c(F)cccc1Cl | enzyme activity, inhibitor | 5 µM | remaining activity | 92.2% |
| COCCOc1nc(-c2ccc(Cl)nc2)nc2c1CN(C(=O)c1ncn3ccccc13)CC2 | cell-free assay, competition with immobilised ligand | 0.1 µM | remaining binding | 100% |
| Nc1ncnc2occ(-c3ccc(NC(=O)Nc4cc(C(F)(F)F)ccc4F)cc3)c12 | enzyme activity, inhibitor | 20 µM | remaining activity | 1.6% |
